Here are results for 1 compound from ChEMBL document CHEMBL4024800, “α-Amino-β-carboxymuconate-ε-semialdehyde Decarboxylase (ACMSD) Inhibitors as Novel Modulators of De Novo Nicotinamide Adenine Dinucleotide (NAD+) Biosynthesis” (J Med Chem, 2018).

One may read the half-life as how long it takes for the measured level to halve. What is called solubility is the concentration that dissolves in the medium under given conditions. The low end stands for a poorly soluble substance, the high end for a readily soluble substance. For orientation: AUC(0-t) means the area under the concentration-time curve up to a stated or last time point. A lower AUC(0-t) goes with low exposure. What is called IC50 is the concentration at which inhibition is half-maximal. One may read the Kp as the ratio of the level in a tissue or fluid to that in plasma or blood.

In brackets after ≈: the same amount, converted by molar mass. Activity calls are given as the source filed them. No cut-off for these calls is given here. Bounds are passed on as bounds.

A short description of series [1]: Half life in CD1 mouse at 0.5 mg/kg, iv measured up to 24 hrs post dose. Format: ADME, organism-based. Particulars: in vivo. The method, boiled down: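 Mice given 0.5 mg/kg IV in saline containing 5% (v/v) DMSO and 20% (v/v) PEG400; blood pharmacokinetic parameters reported as means.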
For series [2], the target named is T1, Vitamin D3 receptor (Homo sapiens) (UniProt P11473).
T1 sequence (whole entry): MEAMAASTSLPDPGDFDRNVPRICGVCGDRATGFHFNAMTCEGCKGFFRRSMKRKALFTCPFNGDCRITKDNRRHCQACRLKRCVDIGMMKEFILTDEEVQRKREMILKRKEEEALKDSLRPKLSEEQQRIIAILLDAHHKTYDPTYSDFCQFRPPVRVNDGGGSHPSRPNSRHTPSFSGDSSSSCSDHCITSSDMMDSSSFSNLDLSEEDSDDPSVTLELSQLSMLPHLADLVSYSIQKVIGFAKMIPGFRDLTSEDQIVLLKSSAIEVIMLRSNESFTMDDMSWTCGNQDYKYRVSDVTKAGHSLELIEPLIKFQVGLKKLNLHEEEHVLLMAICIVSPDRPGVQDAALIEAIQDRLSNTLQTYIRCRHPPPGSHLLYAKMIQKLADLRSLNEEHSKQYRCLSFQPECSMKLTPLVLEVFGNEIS
The series is described as follows: Activity at VDR (unknown origin). The method, boiled down:
(§1)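 Eight-point serial dilutions tested in an in-house AlphaScreen-based nuclear receptor panel; activity derived from nonlinear regression curves.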

Series [3] in a line: Solubility of compound in PBS buffer at pH 7.4 after 24 hrs by UV/vis-spectroscopic analysis. It is filed as physicochemical. The procedure, abridged: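 Compound in PBS pH 7.4 with 1% DMSO mixed, incubated 24 h and vacuum-filtered; filtrate read by UV/vis and relative solubility calculated from summed readings against a standard. Reported in mg/mL.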
Series [4] deals with T2, Glucocorticoid receptor (Homo sapiens) (UniProt P04150).
T2 sequence (whole entry): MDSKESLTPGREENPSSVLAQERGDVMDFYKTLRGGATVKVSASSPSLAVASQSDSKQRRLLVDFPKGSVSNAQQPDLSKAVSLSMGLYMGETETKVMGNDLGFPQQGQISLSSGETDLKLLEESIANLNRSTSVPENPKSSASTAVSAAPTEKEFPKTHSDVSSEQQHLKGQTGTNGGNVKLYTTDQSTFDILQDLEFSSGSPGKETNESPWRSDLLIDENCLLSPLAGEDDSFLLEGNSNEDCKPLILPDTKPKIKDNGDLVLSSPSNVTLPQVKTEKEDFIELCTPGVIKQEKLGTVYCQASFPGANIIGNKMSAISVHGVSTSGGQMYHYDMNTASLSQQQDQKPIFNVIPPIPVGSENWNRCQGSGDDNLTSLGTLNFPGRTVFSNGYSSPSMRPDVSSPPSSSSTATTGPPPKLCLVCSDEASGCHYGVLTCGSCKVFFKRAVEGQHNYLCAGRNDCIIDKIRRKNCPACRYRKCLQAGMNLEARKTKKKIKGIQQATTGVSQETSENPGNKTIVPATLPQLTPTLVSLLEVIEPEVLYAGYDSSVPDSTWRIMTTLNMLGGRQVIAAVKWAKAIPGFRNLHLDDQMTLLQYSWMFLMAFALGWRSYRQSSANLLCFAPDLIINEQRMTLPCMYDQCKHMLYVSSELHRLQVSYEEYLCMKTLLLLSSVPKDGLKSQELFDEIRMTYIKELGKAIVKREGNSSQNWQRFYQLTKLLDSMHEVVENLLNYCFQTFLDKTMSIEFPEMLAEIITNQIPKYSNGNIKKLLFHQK
The series is described as follows: Activity at GR (unknown origin). The procedure, abridged: as §1

Series [5] can be described thus: AUClast in mouse liver at 5 mg/kg, po measured up to 8 hrs post dose. Format: ADME, organism-based. Set-up: dose 5 mg/kg, time < 8 hr, route oral. The method, boiled down: (§2)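 Mice dosed orally at 5 mg/kg in 0.5% (w/v) HPMC in water with 5% (v/v) DMSO; blood, liver and kidney concentrations followed to 8 h. AUC0–8h given in h·ng/mL; parameters reported as means.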

The target in series [6] is Cytochrome P450 2D6 (Homo sapiens, UniProt P10635). The series is described as follows: Inhibition of recombinant human CYP2D6 expressed in baculosomes expression system using fluorogenic-BOMCC as substrate by fluorescent homogeneous assay. Format: ADME. The procedure, abridged: (§3)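 Recombinant CYP baculosomes with fluorogenic substrates, at concentrations below their Km; homogeneous fluorescence read-out, run in triplicate. IC50 classes: <1 μM potent, 1–10 μM moderate, >10 μM weak or none.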
Chain of Cytochrome P450 2D6 (P10635 whole entry): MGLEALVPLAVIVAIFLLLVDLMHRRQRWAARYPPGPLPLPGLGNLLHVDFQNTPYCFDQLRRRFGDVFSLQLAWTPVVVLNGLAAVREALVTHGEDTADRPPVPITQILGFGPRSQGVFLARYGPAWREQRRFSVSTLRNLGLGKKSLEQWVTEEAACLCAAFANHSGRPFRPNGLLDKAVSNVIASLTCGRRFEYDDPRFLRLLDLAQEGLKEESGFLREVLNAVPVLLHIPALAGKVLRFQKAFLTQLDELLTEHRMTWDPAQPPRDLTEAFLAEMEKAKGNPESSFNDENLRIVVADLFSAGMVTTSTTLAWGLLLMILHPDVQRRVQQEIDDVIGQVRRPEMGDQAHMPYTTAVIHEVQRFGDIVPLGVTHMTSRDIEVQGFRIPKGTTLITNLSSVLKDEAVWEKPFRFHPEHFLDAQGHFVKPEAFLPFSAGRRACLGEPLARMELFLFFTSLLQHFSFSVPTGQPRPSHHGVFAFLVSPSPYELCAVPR

The nature of series [7]: AUClast in mouse kidney at 5 mg/kg, po measured up to 8 hrs post dose. It is filed as ADME, organism-based. Set-up: time < 8 hr, dose 5 mg/kg, route oral. The procedure, abridged: as §2
For series [8], the species on record is Homo sapiens. The series is described as follows: Activity at PPAR (unknown origin). The method, boiled down:
as §1

Series [9] has as its system HepG2. The series is described as follows: Cytotoxicity against human HepG2 cells assessed as reduction in cell viability after 4 hrs by celltiter-glo assay. Format: cell-based. To be noted: hepg2, 4 h. The method, boiled down:
(§4)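 HepG2 or AML12 cells, 5 × 10^3 per well, exposed to compound for 4 h at 37 °C. Viability read as ATP by CellTiter-Glo luminescence; tamoxifen control.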
In general terms: Cellular ATP, detected with luciferase, serves as a proxy for viable cell number.

Series [10] is filed under the species Homo sapiens. The series is described as follows: Activity at RXR (unknown origin). The procedure, abridged: as §1
A short description of series [11]: Ratio of AUClast in mouse liver to blood at 5 mg/kg, po measured up to 8 hrs post dose.
In series [12] the test system is Mus musculus. The series is described as follows: In vivo inhibition of ACMSD in CD1 mouse kidney at 5 mg/kg, po after 0.5 to 2 hrs. Format: functional, organism-based. The method, boiled down: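 CD1 mice dosed orally at 5 mg/kg in 0.5% (w/v) HPMC in water with 5% (v/v) DMSO; kidneys collected at various times, snap-frozen and ground. Tissue powder homogenised in 50 mM Tris pH 7.5, 0.15 M NaCl with protease inhibitors, spun 38 000g 20 min at 4 °C. Supernatant assayed spectrophotometrically with 30 μM 3-hydroxyanthranilic acid; activity normalised to BCA protein. One-way ANOVA with Dunnett's test.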

The nature of series [13]: Cytotoxicity against mouse AML-12 cells assessed as reduction in cell viability after 4 hrs by celltiter-glo assay. Format: cell-based. To be noted: aml-12, 4 h. The method, boiled down: as §4
The nature of series [14]: Drug uptake in mouse central nervous system at 5 mg/kg, po. It is filed as ADME, organism-based. To be noted: in vivo.
The target of series [15] is Cytochrome P450 3A4 (Homo sapiens, UniProt P08684). The series is described as follows: Inhibition of recombinant human CYP3A4 expressed in baculosomes expression system using fluorogenic-BOMCC as substrate by fluorescent homogeneous assay. It is filed as ADME. The procedure, abridged:
as §3

The target of series [16] is Cytochrome P450 2C19 (Homo sapiens, UniProt P33261). The series is described as follows: Inhibition of recombinant human CYP2C19 expressed in baculosomes expression system using fluorogenic-BOMCC as substrate by fluorescent homogeneous assay. It is filed as ADME. The method, boiled down: as §3
Chain of Cytochrome P450 2C19 (P33261 whole entry): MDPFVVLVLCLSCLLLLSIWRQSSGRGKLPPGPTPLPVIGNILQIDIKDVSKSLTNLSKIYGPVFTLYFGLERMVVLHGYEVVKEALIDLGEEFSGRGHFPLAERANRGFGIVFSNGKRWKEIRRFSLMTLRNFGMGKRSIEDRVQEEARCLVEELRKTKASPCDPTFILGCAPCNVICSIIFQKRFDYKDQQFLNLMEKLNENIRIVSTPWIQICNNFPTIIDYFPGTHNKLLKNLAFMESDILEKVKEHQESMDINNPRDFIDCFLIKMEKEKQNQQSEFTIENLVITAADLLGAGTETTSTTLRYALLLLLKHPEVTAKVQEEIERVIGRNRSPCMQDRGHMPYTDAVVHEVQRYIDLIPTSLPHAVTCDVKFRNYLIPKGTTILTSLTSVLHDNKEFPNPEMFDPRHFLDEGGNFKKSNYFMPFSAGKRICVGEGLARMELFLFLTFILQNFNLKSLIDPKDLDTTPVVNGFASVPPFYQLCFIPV
For series [17], the target named is 2-amino-3-carboxymuconate-6-semialdehyde decarboxylase (Homo sapiens, UniProt Q8TDX5). The series is described as follows: Inhibition of ACMSD in human primary hepatocytes assessed as increase in intracellular NAD+ levels at 5 uM after 48 hrs by NAD/NADH-Glo assay. It is filed as cell-based.
Chain of 2-amino-3-carboxymuconate-6-semialdehyde decarboxylase (Q8TDX5 whole entry, looked up): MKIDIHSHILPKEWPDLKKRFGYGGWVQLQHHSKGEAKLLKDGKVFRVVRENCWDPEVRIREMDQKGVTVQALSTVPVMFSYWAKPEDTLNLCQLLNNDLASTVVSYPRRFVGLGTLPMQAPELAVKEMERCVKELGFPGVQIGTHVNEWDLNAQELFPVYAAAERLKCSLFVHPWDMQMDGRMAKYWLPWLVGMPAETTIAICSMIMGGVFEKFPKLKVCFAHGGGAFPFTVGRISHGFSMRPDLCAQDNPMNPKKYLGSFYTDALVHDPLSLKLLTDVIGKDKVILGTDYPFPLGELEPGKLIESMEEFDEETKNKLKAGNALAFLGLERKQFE
The test system of series [18] is Mus musculus. The series is described as follows: In vivo inhibition of ACMSD in C57BL/6 mouse assessed as increase in NAD+ levels in liver at 15 and 30 mg/kg/day for 10 days dosed as diet supplement by ion-pair C18- HPLC chromatography. Format: functional, organism-based. The method, boiled down:
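Male mice given the compound in the diet for 10 days; vehicle 5% DMSO, 20% PEG. After a 3 h fast, livers snap-frozen and ground; NAD+ extracted by sonication in HClO4, quantified by ion-pair C18 HPLC and normalised to BCA protein. One-way ANOVA with Dunnett's test.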

Chain of Cytochrome P450 3A4 (P08684 whole entry): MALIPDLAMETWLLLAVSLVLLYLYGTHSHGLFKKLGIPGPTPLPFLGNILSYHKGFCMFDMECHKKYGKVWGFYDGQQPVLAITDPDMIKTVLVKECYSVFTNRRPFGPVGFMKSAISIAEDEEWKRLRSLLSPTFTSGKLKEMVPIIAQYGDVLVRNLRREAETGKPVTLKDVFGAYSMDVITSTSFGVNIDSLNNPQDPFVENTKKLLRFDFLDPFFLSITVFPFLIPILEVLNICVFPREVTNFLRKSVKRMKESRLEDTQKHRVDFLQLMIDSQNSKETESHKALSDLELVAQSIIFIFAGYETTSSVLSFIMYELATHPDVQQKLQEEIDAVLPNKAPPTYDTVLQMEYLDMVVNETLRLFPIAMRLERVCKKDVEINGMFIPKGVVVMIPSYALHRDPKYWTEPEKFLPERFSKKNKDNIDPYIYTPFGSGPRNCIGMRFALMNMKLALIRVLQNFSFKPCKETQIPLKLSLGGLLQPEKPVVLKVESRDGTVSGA

Consider `N#Cc1c(-c2cccs2)nc(SCc2cccc(CC(=O)O)c2)[nH]c1=O`, for which the half-life in series [1] is 5.33 h. The result in [2], in [4], in series [8] and in [10] was inactive. In series [3], this compound had a solubility at 24 h of 800 µg/mL (≈ 2090 µM). The AUC(0-t) at 8 h in series [5] was found to be 19200 ng·h/mL; in series [7], 36600 ng·h/mL. The IC50 in [6], in [15] and in [16] was above 10 µM throughout. Further, the Activity entry in series [9] and in series [13] was “Non-Toxic” throughout. The partition ratio (Kp) at 8 h in series [11] stood at 1.5. Also, the inhibition result in series [12], in series [17] and in [18] was “Active” in each case. Besides, the Drug uptake result in series [14] was “Not Active”.
